Data taken from ChEMBL document CHEMBL4118144, “Design, Synthesis, and Testing of Potent, Selective Hepsin Inhibitors via Application of an Automated Closed-Loop Optimization Platform” (J Med Chem, 2018).
≈ marks a conversion by molar mass, not a printed value.

Columns and labels:
[1] = biological target: Plasma kallikrein (Homo sapiens) (UniProt P03952); test: Inhibition of human plasma kallikrein using H-D-Pro-Phe-Arg-pNA as substrate at 10 uM after 30 mins by spectrophotometric method relative to control
Chain of Plasma kallikrein (Homo sapiens) (P03952 20-390 limits assumed): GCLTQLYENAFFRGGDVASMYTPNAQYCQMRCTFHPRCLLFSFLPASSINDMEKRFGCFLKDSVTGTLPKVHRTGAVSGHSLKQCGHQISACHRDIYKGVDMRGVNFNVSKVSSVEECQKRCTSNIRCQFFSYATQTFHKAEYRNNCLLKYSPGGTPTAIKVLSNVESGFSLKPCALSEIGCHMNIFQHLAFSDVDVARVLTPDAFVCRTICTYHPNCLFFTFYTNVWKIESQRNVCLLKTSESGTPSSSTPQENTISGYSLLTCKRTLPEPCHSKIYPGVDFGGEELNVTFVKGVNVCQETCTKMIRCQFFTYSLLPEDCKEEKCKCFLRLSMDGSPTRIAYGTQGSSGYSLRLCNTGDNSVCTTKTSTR
Chain of Plasma kallikrein (Homo sapiens) (P03952 391-638 limits assumed): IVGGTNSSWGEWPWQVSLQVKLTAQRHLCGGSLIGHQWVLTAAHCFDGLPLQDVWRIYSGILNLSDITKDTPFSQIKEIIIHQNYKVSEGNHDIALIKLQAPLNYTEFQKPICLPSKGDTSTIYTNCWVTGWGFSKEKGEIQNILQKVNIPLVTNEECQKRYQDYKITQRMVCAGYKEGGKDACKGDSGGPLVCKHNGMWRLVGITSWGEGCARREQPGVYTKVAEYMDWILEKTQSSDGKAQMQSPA
Summary of the method: (§1)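 Panel of ten serine proteases; percent inhibition read at compound concentrations of 1 µM and 10 µM, each value the mean of 2 experiments.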

[2] = biological target: Prothrombin (Homo sapiens) (UniProt P00734); test: Inhibition of human thrombin using Z-Gly-Pro-Arg-AMC as substrate at 1 uM after 60 mins by fluorescence spectrophotometric method relative to control; summary of the method: as §1
[3] = biological target: T1, Neutrophil elastase (Homo sapiens) (UniProt P08246); test: Inhibition of human ELA2 using N-MeOSuc-Ala-Ala-Pro-Val-pNA as substrate at 1 uM after 60 mins by spectrophotometric method relative to control; summary of the method: as §1
T1 sequence (whole entry): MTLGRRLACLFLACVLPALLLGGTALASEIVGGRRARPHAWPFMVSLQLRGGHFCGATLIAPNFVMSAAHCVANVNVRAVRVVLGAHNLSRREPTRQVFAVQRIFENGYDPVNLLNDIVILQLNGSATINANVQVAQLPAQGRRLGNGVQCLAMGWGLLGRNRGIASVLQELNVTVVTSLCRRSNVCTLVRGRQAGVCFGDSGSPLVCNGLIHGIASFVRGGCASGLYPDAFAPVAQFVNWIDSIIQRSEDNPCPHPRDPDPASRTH

[4] = biological target: T1, Neutrophil elastase (Homo sapiens); test: Inhibition of elastase (unknown origin) at 1 uM relative to control; summary of the method: as §1
[5] = biological target: Coagulation factor X (Homo sapiens) (UniProt P00742); test: Inhibition of factor 10a (unknown origin) at 1 uM after 15 mins by fluorescence assay relative to control; summary of the method: as §1
Chain of Coagulation factor X (Homo sapiens) (P00742 41-179 limits assumed): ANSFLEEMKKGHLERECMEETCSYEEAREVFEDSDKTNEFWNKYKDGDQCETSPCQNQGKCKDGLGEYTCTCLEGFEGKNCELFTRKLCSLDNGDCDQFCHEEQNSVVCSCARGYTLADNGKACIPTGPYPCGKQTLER
Chain of Coagulation factor X (Homo sapiens) (P00742 235-488 limits assumed): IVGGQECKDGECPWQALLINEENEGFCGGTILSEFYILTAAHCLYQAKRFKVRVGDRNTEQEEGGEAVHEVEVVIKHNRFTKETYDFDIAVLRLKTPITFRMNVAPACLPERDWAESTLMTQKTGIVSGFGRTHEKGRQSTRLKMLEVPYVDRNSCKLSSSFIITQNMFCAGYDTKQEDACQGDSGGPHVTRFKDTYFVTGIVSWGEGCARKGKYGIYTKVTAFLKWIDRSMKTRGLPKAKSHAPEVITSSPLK

Tryptase (Homo sapiens) [6] = biological target: T2, Tryptase (Homo sapiens) (UniProt Q9BZJ3+Q15661+Q9NRR2); test: Inhibition of recombinant full length human tryptase usingZ-Gly-Pro-Arg-AMC as substrate at 10 uM after 60 mins by fluorescence spectrophotometric method relative to control; type: protein assay; summary of the method: as §1
[7] = biological target: Coagulation factor X (Homo sapiens) (UniProt P00742); test: Inhibition of factor 10a (unknown origin) at 10 uM after 15 mins by fluorescence assay relative to control; summary of the method: as §1
Chymase (Homo sapiens) = biological target: T3, Chymase (Homo sapiens) (UniProt P23946); test: Inhibition of human chymase using Suc-Ala-Ala-Pro-Phe-AMC as substrate at 10 uM after 120 mins by fluorescence spectrophotometric method relative to control; summary of the method: as §1
T3 sequence (whole entry): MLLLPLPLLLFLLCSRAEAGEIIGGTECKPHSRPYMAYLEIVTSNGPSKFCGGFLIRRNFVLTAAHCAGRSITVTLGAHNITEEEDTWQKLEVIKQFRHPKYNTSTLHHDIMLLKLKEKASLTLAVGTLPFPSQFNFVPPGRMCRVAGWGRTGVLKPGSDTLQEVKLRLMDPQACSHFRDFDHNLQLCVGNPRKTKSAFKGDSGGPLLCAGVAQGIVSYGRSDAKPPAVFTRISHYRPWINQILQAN

Serine protease hepsin [8] = biological target: Serine protease hepsin (Homo sapiens, UniProt P05981); test: Inhibition of doxycycline induced Hepsin in human MCF10A cells using Boc-QRR-AMC as substrate preincubated for 24 hrs followed by doxycycline induction for 24 hrs and subsequent addition of substrate by fluorescence assay; type: cell-based
Chain of Serine protease hepsin (Homo sapiens, UniProt P05981) (P05981 1-162 limits assumed): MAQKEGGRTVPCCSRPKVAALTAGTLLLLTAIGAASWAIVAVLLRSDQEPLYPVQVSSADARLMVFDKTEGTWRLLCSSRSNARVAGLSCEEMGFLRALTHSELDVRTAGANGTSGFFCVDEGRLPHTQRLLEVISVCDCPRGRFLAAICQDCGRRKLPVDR
Chain of Serine protease hepsin (Homo sapiens, UniProt P05981) (P05981 163-417 limits assumed): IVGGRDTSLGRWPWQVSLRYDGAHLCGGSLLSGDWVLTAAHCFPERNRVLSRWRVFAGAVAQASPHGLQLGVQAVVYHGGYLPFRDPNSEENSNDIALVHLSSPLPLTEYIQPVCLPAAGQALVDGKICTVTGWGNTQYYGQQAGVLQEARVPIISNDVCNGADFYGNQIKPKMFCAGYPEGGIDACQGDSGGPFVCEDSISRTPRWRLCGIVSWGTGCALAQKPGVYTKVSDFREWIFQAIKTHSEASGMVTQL

[9] = biological target: T4, Cathepsin G (Homo sapiens) (UniProt P08311); test: Inhibition of human cathepsin G using Suc-Ala-Ala-Pro-Phe-AMC as substrate at 1 uM after 30 mins by fluorescence spectrophotometric method relative to control; summary of the method: as §1
T4 sequence (whole entry): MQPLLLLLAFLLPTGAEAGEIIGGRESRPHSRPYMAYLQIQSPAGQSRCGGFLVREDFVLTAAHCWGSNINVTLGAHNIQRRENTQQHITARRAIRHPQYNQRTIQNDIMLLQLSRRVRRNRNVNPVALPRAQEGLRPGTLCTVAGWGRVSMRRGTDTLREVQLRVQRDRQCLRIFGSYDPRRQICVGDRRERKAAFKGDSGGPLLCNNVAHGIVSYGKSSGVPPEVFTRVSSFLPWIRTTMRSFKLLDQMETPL

Tryptase (Homo sapiens) [10] = biological target: T2, Tryptase (Homo sapiens); test: Inhibition of recombinant full length human tryptase usingZ-Gly-Pro-Arg-AMC as substrate at 1 uM after 60 mins by fluorescence spectrophotometric method relative to control; type: protein assay; summary of the method: as §1
[11] = biological target: T5, Suppressor of tumorigenicity 14 protein (Homo sapiens) (UniProt Q9Y5Y6); test: Inhibition of matriptase (unknown origin) using BOC-QAR-AMC as substrate at 10 uM after 15 mins by fluorescence assay relative to control; summary of the method: as §1
T5 sequence (whole entry): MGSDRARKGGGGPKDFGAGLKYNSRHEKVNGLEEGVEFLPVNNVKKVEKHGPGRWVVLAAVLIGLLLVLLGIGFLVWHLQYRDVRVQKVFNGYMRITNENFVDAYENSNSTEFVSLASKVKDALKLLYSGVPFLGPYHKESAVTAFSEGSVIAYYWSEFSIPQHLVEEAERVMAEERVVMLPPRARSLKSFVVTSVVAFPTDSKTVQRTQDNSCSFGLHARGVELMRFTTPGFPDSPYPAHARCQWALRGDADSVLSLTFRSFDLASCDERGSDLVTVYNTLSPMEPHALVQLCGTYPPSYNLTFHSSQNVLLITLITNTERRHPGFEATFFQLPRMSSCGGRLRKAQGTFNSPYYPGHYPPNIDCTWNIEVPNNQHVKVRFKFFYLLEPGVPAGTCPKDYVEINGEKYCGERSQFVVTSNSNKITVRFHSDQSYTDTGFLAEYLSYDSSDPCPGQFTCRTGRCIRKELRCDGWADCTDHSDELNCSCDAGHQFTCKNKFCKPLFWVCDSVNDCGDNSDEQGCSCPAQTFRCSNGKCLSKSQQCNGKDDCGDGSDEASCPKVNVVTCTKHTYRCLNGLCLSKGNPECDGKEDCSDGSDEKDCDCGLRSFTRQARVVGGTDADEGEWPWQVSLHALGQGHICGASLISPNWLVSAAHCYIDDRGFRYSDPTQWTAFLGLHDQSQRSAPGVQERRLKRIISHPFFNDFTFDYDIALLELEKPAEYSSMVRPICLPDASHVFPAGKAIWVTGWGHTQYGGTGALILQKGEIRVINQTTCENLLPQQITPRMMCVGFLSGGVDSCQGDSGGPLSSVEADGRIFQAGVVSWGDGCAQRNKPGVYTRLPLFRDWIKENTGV

[12] = Half life in mouse liver microsomes at 3 uM preincubated for 5 mins followed by NADPH addition by LC-MS/MS analysis; type: ADME, microsome
[13] = Kinetic solubility of the compound in PBS at pH 7.4 at 6.75 to 200 uM after 90 mins by UV absorbance based assay; type: physicochemical; details: read-out: Kinetic_solubility
[14] = biological target: Dipeptidyl peptidase 4 (Homo sapiens) (UniProt P27487); test: Inhibition of recombinant full length human dipeptidyl peptidase 4 using GP-AMC as substrate at 1 uM after 10 mins by fluorescence spectrophotometric method relative to control; summary of the method: as §1
Chain of Dipeptidyl peptidase 4 (Homo sapiens) (P27487 whole entry, looked up): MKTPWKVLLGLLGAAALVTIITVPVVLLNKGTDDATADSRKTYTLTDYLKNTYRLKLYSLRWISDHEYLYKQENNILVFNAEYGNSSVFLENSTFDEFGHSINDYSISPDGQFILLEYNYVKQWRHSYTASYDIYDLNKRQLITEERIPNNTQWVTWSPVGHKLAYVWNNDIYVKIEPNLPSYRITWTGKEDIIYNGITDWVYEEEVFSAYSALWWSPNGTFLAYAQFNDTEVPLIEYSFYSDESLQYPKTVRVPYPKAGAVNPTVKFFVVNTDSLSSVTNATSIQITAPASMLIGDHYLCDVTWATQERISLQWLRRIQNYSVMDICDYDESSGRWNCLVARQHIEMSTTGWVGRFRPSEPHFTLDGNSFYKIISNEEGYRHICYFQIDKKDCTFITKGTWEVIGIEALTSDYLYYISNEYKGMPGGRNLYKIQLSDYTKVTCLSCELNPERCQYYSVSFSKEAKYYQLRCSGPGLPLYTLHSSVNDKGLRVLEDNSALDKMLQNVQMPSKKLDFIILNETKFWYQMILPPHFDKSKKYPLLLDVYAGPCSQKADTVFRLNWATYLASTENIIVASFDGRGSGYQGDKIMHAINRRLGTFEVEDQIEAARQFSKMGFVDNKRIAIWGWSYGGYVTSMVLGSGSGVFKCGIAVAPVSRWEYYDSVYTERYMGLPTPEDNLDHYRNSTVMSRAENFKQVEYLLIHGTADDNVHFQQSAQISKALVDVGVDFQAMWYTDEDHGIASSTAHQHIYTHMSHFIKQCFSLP

Serine protease hepsin [15] = biological target: Serine protease hepsin (Homo sapiens, UniProt P05981, D161E/R162K); test: Inhibition of recombinant C-terminal His10-tagged human Hepsin (R45 to […] residues) D161E/ R162K double mutant expressed in mouse NS0 cells using Boc-QRR-AMC as substrate after 15 mins by manual fluorescence assay

Compound	inhibition [1]	inhibition [2]	inhibition [3]	inhibition [4]	inhibition [5]	inhibition (Tryptase (Homo sapiens) [6])	inhibition [7]	inhibition (Chymase (Homo sapiens))	IC50 (Serine protease hepsin [8])	inhibition [9]	inhibition (Tryptase (Homo sapiens) [10])	inhibition [11]	half-life at 3 µM [12]	solubility kinetic at 1.5 h [13]	inhibition [14]	IC50 (Serine protease hepsin [15])
Cc1ccc(S(=O)(=O)N[C@@H](C(=O)Nc2ccc(C(=N)N)cc2)C2CCCCC2)cc1	29%	11%	< 10%	< 10%	< 10%	98%	< 10%	< 10%	990 nM	< 10%	52%	< 10%	1.23 h	> 200 µM	< 10%	38 to 70 nM
Cc1ccc(S(=O)(=O)N[C@@H](C(=O)Nc2ccc(C(=N)N)cc2)c2ccccc2)cc1	85%	< 10%	< 10%	< 10%	< 10%	80%	< 10%	< 10%	100 nM	< 10%	27%	< 10%	1.8 h	> 200 µM	< 10%	22 nM
N=C(N)c1ccc(NC(=O)[C@H](NS(=O)(=O)c2ccc(F)cc2)C2CCCCC2)cc1	34%	< 10%	< 10%	< 10%	< 10%	91%	< 10%	< 10%	1290 nM	< 10%	40%	< 10%	0.8 h	200 µM (≈ 86.5 µg/mL)	< 10%	190 nM
